{
  "source": "paper PMC5884419",
  "about": "(European journal of pharmaceutical sciences : official …, 2018)",
  "key": {"human ABCB1": {"test_system": "human ABCB1", "details": "ref Weidner et al., 2015; cited from earlier work"}, "[1]": {"details": "mice, 1 h after i.v. 10 mg/kg; ref Zhang et al., 2011; cited from earlier work"}, "[2]": {"experiment": "tolerability of co-injected pharmacologic dose of unlabeled Ko143", "type": "in vivo", "details": "wild-type mice, 10 mg/kg i.v. co-injected with radiotracer"}, "Abcb1a/b [3]": {"target": "T1, Abcb1a/b (Mus musculus, UniProt P21447)", "T1 sequence (P21447 whole entry)": "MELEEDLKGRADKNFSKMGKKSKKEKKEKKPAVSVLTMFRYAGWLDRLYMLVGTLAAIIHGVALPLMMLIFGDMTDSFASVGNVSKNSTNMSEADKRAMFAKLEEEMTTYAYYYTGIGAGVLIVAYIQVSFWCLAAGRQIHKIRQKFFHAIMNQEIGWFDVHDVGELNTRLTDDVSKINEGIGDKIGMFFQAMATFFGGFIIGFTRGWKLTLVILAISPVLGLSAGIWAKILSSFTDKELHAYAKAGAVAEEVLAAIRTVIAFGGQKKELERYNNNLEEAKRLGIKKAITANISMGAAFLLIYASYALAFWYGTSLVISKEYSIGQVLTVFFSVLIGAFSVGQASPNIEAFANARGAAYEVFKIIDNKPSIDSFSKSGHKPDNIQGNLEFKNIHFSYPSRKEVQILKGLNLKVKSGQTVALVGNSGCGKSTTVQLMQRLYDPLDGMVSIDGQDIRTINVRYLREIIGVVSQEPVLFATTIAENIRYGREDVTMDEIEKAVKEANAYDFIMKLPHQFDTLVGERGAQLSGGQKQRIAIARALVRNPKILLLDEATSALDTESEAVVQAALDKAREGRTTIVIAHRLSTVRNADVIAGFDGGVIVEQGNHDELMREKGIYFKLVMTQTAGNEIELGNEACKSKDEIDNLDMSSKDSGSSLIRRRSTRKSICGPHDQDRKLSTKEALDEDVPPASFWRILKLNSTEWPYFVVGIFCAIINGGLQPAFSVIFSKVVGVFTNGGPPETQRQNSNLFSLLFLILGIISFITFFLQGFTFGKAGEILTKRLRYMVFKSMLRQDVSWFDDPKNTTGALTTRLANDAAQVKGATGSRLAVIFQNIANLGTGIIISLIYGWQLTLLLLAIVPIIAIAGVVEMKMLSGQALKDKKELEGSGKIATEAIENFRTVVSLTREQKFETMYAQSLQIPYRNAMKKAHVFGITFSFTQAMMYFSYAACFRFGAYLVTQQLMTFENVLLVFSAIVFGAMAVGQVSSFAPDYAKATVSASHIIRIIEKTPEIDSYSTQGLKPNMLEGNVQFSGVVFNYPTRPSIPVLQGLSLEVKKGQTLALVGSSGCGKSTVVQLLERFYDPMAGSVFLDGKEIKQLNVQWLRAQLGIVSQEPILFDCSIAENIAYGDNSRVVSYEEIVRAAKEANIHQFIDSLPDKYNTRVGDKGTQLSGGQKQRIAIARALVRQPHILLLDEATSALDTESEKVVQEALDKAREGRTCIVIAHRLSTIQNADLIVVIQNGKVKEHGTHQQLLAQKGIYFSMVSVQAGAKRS", "details": "Abcb1a/b^(-/-) and Abcb1a/b^(-/-)Abcg2^(-/-) mice; ref Liu et al., 2012; cited from earlier work"}, "[4]": {"experiment": "plasma concentration after i.v. administration", "type": "in vivo, mice", "details": "mouse, iv, 10 mg/kg"}, "[5]": {"details": "rat plasma; ref Liu et al., 2014; cited from earlier work"}, "Abcb1a/b [6]": {"target": "T1, Abcb1a/b", "type": "in vivo", "details": "wild-type and Abcg2^(-/-) mice, microdose"}, "[7]": {"type": "in vivo, mice", "outline": "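Female FVB wild-type mice under isoflurane had 60-min dynamic PET after tail-vein injection of radiotracer mixed with test compound (10 mg/kg) or its vehicle (4 mL/kg), versus radiotracer alone. Liver and kidney kuptake came from an integration plot over 0.3–3.5 min. kurine and kbile came from 4.5–45 min data, with biliary activity taken as gallbladder + duodenum + intestine. Extraction ratio = kuptake divided by assumed blood flow (liver 1.0, kidney 4.1 mL/min/g).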"}, "[8]": {"experiment": "radio-TLC analysis of radiolabeled metabolites in tissues and fluids", "type": "in vivo, mice", "details": "20 min after i.v. injection", "outline": "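Female FVB wild-type and Abcb1a/b(-/-)Abcg2(-/-) mice, 7–8 weeks old, under isoflurane, given radiotracer i.v. (28.4 ± 4.1 MBq, 0.1 mL). At 20 min, blood was drawn from the retro-orbital sinus and the animals were killed. Plasma, liver, kidneys, brain, bile and urine were collected. Tissues were homogenised, proteins precipitated with acetonitrile, then spun at 12,000 g, 5 min, 4°C. Percent unchanged radiotracer was determined by radio-TLC.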"}, "Abcg2": {"target": "T2, Abcg2 (Mus musculus, UniProt Q7TMS5)", "T2 sequence (Q7TMS5 1-657)": "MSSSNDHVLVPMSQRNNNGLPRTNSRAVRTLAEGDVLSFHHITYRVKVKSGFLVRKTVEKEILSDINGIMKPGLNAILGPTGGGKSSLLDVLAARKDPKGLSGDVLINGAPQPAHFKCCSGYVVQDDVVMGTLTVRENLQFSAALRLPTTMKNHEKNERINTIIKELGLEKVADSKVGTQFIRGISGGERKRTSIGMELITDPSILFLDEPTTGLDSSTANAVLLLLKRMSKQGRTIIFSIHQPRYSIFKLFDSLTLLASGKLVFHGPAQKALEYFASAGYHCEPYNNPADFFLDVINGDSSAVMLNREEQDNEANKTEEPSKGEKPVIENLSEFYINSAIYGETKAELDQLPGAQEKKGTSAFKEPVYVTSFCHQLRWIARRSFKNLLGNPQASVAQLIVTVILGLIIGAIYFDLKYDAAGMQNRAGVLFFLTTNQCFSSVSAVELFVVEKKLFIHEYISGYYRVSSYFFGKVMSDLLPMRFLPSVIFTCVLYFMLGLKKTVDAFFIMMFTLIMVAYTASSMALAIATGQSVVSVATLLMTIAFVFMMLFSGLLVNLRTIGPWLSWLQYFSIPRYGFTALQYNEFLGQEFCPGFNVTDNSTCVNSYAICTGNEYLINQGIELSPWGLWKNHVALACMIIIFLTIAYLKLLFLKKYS", "type": "in vivo", "details": "Abcg2^(-/-) and Abcb1a/b^(-/-)Abcg2^(-/-) mice, microdose", "outline": "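Female FVB Abcg2(-/-), Abcb1a/b(-/-)Abcg2(-/-) and wild-type mice, 7–8 weeks old, under isoflurane, had 60-min dynamic PET started with a tail-vein i.v. microdose of radiotracer (26.6 ± 10.5 MBq, 0.1 mL). The kidney-to-urine rate constant kurine was derived from 4.5–45 min data, given as mean ± S.D. Knockouts were compared with wild-type by one-way ANOVA with Tukey's test.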"}, "ABCB1": {"test_system": "ABCB1", "details": "ref Hugger et al., 2002, cited from earlier work"}, "[9]": {"details": "wild-type mice, microdose i.v., integration plot 0.3-3.5 min"}},
  "note": "Where two headings read alike, the source gives them in different places. Marks after values point to notes of the source that are not given here.",
  "data": [
    {"compound": "COc1ccc2c3c([nH]c2c1)[C@H](CC(C)C)N1C(=O)[C@H](CCC(=O)OC(C)(C)C)NC(=O)[C@@H]1C3", "note": "[Ko143, (3S,6S,12aS)-1,2,3,4,6,7,12,12a-octahydro-9-methoxy-6-(2-methylpropyl)-1,4-dioxopyrazino[1’,2’:1,6]pyrido[3,4-b]indole-3-propanoic acid 1,1-dimethylethyl ester]", "values": [
      {"measurement": "effect on human ABCB1 ATPase activity", "setting": "human ABCB1", "result": "stimulated"},
      {"measurement": "plasma concentration", "setting": "[1]", "result": 420, "unit": "nM"},
      {"measurement": "tolerability", "setting": "[2]", "result": "well tolerated"},
      {"measurement": "brain concentrations, fold higher than in Abcg2^(-/-) mice", "setting": "Abcb1a/b [3]", "result": "about 3 fold"},
      {"measurement": "concentration at 1 h", "setting": "[4]", "result": 12, "unit": "nM"},
      {"measurement": "unbound fraction in plasma", "setting": "[5]", "result": 0.0293}
    ]},
    {"compound": "CC(C)C[C@H]1c2[nH]c3cc(O[11CH3])ccc3c2C[C@H]2C(=O)N[C@@H](CCC(=O)OC(C)(C)C)C(=O)N21", "note": "[[^11C]Ko143]", "values": [
      {"measurement": "brain concentration-time curves, fold lower than in Abcb1a/b^(-/-) and Abcb1a/b^(-/-)Abcg2^(-/-) mice", "setting": "Abcb1a/b [6]", "result": "approximately 2 fold"},
      {"measurement": "kbile, fold lower than with [^11C]Ko143 alone", "setting": "[7]; wild-type mice co-injected with Ko143 vehicle", "result": 2.4, "unit": "fold"},
      {"measurement": "kbile, fold lower than with [^11C]Ko143 alone", "setting": "[7]; wild-type mice co-injected with unlabeled Ko143 (10 mg/kg)", "result": 1.9, "unit": "fold"},
      {"measurement": "kurine", "setting": "[7]; wild-type mice co-injected with unlabeled Ko143 (10 mg/kg) or Ko143 vehicle", "result": "almost decreased to zero"},
      {"measurement": "mean kuptake, kidney", "setting": "[7]; [9]", "result": 0.262, "unit": "mL/min/g tissue"},
      {"measurement": "mean kuptake, liver", "setting": "[7]; [9]", "result": 0.689, "unit": "mL/min/g tissue"},
      {"measurement": "Percentage of unchanged radiotracer, Bile", "setting": "[8]; Abcb1a/b^(-/-)Abcg2^(-/-) mice", "result": "1.5 ± 1.0", "unit": "%"},
      {"measurement": "Percentage of unchanged radiotracer, Brain", "setting": "[8]; Abcb1a/b^(-/-)Abcg2^(-/-) mice", "result": "73.2 ± 2.4 ^a %"},
      {"measurement": "Percentage of unchanged radiotracer, Kidney", "setting": "[8]; Abcb1a/b^(-/-)Abcg2^(-/-) mice", "result": "21.6 ± 2.0", "unit": "%"},
      {"measurement": "Percentage of unchanged radiotracer, Liver", "setting": "[8]; Abcb1a/b^(-/-)Abcg2^(-/-) mice", "result": "16.0 ± 1.8", "unit": "%"},
      {"measurement": "Percentage of unchanged radiotracer, Plasma", "setting": "[8]; Abcb1a/b^(-/-)Abcg2^(-/-) mice", "result": "34.7 ± 0.4", "unit": "%"},
      {"measurement": "Percentage of unchanged radiotracer, Bile", "setting": "[8]; wild-type mice", "result": "15.2 ± 21.0", "unit": "%"},
      {"measurement": "Percentage of unchanged radiotracer, Brain", "setting": "[8]; wild-type mice", "result": "51.5 ± 13.9", "unit": "%"},
      {"measurement": "Percentage of unchanged radiotracer, Kidney", "setting": "[8]; wild-type mice", "result": "35.6 ± 9.6", "unit": "%"},
      {"measurement": "Percentage of unchanged radiotracer, Liver", "setting": "[8]; wild-type mice", "result": "17.4 ± 2.7", "unit": "%"},
      {"measurement": "Percentage of unchanged radiotracer, Plasma", "setting": "[8]; wild-type mice", "result": "36.0 ± 1.5", "unit": "%"},
      {"measurement": "kurine compared with wild-type mice", "setting": "Abcg2", "result": "significantly lower"}
    ]},
    {"compound": "polyethylene glycol 300 [PEG300]", "values": [
      {"measurement": "inhibition of ABCB1 activity", "setting": "ABCB1; 20% v/v, Caco-2 and MDR1-MDCK cell monolayers", "result": "almost complete in vitro inhibition"}
    ]},
    {"compound": "polysorbate 80", "values": [
      {"measurement": "inhibition of ABCB1 activity", "setting": "ABCB1; 0.05% w/v, Caco-2 cells", "result": "only partially inhibited"}
    ]}
  ]
}
